Experimental data as given in ChEMBL document CHEMBL4033800, “Further Developments of the Phenyl-Pyrrolyl Pentane Series of Nonsteroidal Vitamin D Receptor Modulators as Anticancer Agents” (J Med Chem, 2018).
The source made the active and inactive calls. The calls are words filed in the database; no cut-off is given here.

Key:
MCF7 [1] = test: Induction of cell cycle arrest in human MCF7 cells assessed as accumulation at G2/M phase at 1 uM after 24 hrs by propidium iodide-staining based flow cytometry (reference value: 12.41%); type: functional
MCF7 [2] = test: Induction of apoptosis in human MCF7 cells assessed as late apoptotic cells at 1 uM after 24 hrs by Annexin V-FITC/propidium iodide-staining based flow cytometry (reference value: 0.062%); type: functional
HepG2 [3] = test: Induction of cell cycle arrest in human HepG2 cells at 1 uM after 24 hrs by propidium iodide-staining based flow cytometry; type: functional
MCF7 [4] = test: Antiproliferative activity against human MCF7 cells after 48 hrs by MTT assay; type: functional, cell-based; conditions: MCF7, 48 h
[5] = biological target: T1, Vitamin D3 receptor (Homo sapiens) (UniProt P11473); test: Transactivation of human GAL4-fused VRD expressed in HEK293 cells co-transfected with human RXRalpha/VDRE after 24 hrs by dual luciferase reporter gene assay; type: cell-based
T1 sequence (whole entry): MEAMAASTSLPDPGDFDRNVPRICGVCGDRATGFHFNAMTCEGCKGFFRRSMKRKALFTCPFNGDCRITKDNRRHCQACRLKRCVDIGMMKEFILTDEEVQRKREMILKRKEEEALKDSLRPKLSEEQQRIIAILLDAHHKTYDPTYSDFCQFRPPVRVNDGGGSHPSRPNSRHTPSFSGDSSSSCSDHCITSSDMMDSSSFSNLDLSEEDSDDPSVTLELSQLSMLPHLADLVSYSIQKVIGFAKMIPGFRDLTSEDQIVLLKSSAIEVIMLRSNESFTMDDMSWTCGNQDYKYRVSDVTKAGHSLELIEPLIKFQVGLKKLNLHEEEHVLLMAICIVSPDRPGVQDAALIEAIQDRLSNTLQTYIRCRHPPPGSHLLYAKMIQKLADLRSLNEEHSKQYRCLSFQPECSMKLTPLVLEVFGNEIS

PC-3 = test: Antiproliferative activity against human PC3 cells after 48 hrs by MTT assay; type: functional, cell-based; conditions: PC-3, 48 h
Vitamin D3 receptor = biological target: T2, Vitamin D3 receptor (Homo sapiens, UniProt P11473); test: Displacement of fluormone VDR red from human full length VDR after 4 hrs by fluorescence polarization assay
T2 sequence (P11473 whole entry): T1 sequence (whole entry)

L02 = test: Antiproliferative activity against human L02 cells after 48 hrs by MTT assay; type: cell-based; conditions: L02, 48 h
MCF7 [6] = test: Induction of cell cycle arrest in human MCF7 cells assessed as accumulation at G0/G1 phase at 1 uM after 24 hrs by propidium iodide-staining based flow cytometry (reference value: 56.03%); type: functional
Mus musculus = test: Hypercalcemic effect in ICR mouse at 0.5 to 5 mg/kg/day, ip administered for 7 days measured on day 8 post-dose by MTB-based assay relative to control; type: ADME, organism-based; conditions: in vivo, 168 h
Summary of the method: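 Mice were dosed i.p. over a 7-day period and serum calcium was then measured. Each dose level was compared with a vehicle-treated control group (saline cited as the comparator). Data are mean ± SEM, n = 6 per group. Significance versus vehicle was reported at p < 0.05, 0.01 and 0.001.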

Caco-2 = test: Antiproliferative activity against human Caco2 cells after 48 hrs by MTT assay; type: functional, cell-based; conditions: Caco-2, 48 h
MCF7 [7] = test: Induction of cell cycle arrest in human MCF7 cells assessed as accumulation at S phase at 1 uM after 24 hrs by propidium iodide-staining based flow cytometry (reference value: 31.55%); type: functional
MCF7 [8] = test: Induction of apoptosis in human MCF7 cells assessed as early apoptotic cells at 1 uM after 24 hrs by Annexin V-FITC/propidium iodide-staining based flow cytometry (reference value: 1.74%); type: functional
MCF7 [9] = test: Induction of apoptosis in human MCF7 cells assessed as necrotic cells at 1 uM after 24 hrs by Annexin V-FITC/propidium iodide-staining based flow cytometry (reference value: 0.031%); type: functional
MCF7 [10] = test: Induction of apoptosis in human MCF7 cells assessed as viable cells at 1 uM after 24 hrs by Annexin V-FITC/propidium iodide-staining based flow cytometry (reference value: 98.2%); type: functional; conditions: MCF7, 24 h, read-out: Activity
HepG2 [11] = test: Antiproliferative activity against human HepG2 cells after 48 hrs by MTT assay; type: functional, cell-based; conditions: HepG2, 48 h

Row | SMILES | Activity (MCF7 [1]) | Activity (MCF7 [2]) | Activity (HepG2 [3]) | IC50 (MCF7 [4]) | Activity [5] | IC50 (PC-3) | IC50 (Vitamin D3 receptor) | IC50 (L02) | Activity (MCF7 [6]) | Activity (Mus musculus) | IC50 (Caco-2) | Activity (MCF7 [7]) | Activity (MCF7 [8]) | Activity (MCF7 [9]) | viability at 1 µM (MCF7 [10]) | IC50 (HepG2 [11])
1 | CCn1c(C(=O)N(C)CC(=O)O)ccc1C(CC)(CC)c1ccc(OCCC(O)(CC)CC)c(C)c1 | 10.57% | 3.66% | Active | 0.079 µM | Dose-dependent effect | 2.25 µM | 873 nM | 2.15 µM | 61.76% | Non-Toxic | 2.74 µM | 27.68% | 8.42% | 0.17% | 87.8% | 5.71 µM
2 | Cc1cc(C2(c3ccc(OCC(=O)C(C)(C)C)c(C)c3)CCCCC2)ccc1OCC(=O)C(C)(C)C | 11.41% | 2.53% |  |  |  |  |  |  | 59.74% |  |  | 28.85% | 8.2% | 0.33% | 88.9% | 
3 | CCC(C)C(NC(=O)c1ccc(C(CC)(CC)c2ccc(OCCC(O)(CC)CC)c(C)c2)n1CC)C(=O)OC (centres undefined) |  |  |  | > 50 µM |  | > 50 µM |  | > 50 µM |  |  | > 50 µM |  |  |  |  | > 50 µM
4 | CCn1c(C(=O)N(CCC#N)CCC#N)ccc1C(CC)(CC)c1ccc(OCCC(O)(CC)CC)c(C)c1 |  |  |  | > 50 µM |  | > 50 µM |  | 37.8 µM |  |  | > 50 µM |  |  |  |  | 46.3 µM
5 | C#CCCOC(=O)c1ccc(C(CC)(CC)c2ccc(OCCC(O)(CC)CC)c(C)c2)n1CC |  |  |  | > 50 µM |  | > 50 µM |  | > 50 µM |  |  | > 50 µM |  |  |  |  | > 50 µM
6 | C#CC(C)OC(=O)c1ccc(C(CC)(CC)c2ccc(OCCC(O)(CC)CC)c(C)c2)n1CC (centres undefined) |  |  |  | > 50 µM |  | 14.8 µM |  | > 50 µM |  |  | > 50 µM |  |  |  |  | > 50 µM
7 | CCn1c(C(=O)NCCCN(C)C)ccc1C(CC)(CC)c1ccc(OCCC(O)(CC)CC)c(C)c1 |  |  |  | 3.35 µM |  | 2.15 µM |  | 2.42 µM |  |  | 0.49 µM |  |  |  |  | 0.11 µM
8 | CCC(C)C(CO)NC(=O)c1ccc(C(CC)(CC)c2ccc(OCCC(O)(CC)CC)c(C)c2)n1CC (centres undefined) |  |  |  | 29.1 µM |  | 28.4 µM |  | > 50 µM |  |  | > 50 µM |  |  |  |  | > 50 µM
9 | CCn1c(C(=O)NC(C)C(=O)O)ccc1C(CC)(CC)c1ccc(OCCC(O)(CC)CC)c(C)c1 (centres undefined) |  |  |  | 19.7 µM |  | 11.7 µM |  | 4.04 µM |  |  | 46.5 µM |  |  |  |  | 1.74 µM
10 | CCOc1ccc(NC(=O)c2ccc(C(CC)(CC)c3ccc(OCCC(O)(CC)CC)c(C)c3)n2CC)cc1 |  |  |  | > 50 µM |  | > 50 µM | 4540 nM | > 50 µM |  |  | > 50 µM |  |  |  |  | > 50 µM
11 | CCOC(=O)CN(C)C(=O)c1ccc(C(CC)(CC)c2ccc(OCCC(O)(CC)CC)c(C)c2)n1CC |  |  |  | 3.21 µM |  | 7.14 µM |  | 1.99 µM |  |  | 30.3 µM |  |  |  |  | 25.3 µM
12 | CCn1c(C(=O)NC(C)CO)ccc1C(CC)(CC)c1ccc(OCCC(O)(CC)CC)c(C)c1 (centres undefined) |  |  |  | 12.6 µM |  | 7.87 µM |  | 4.84 µM |  |  | > 50 µM |  |  |  |  | 43.1 µM
